What is called EC50 is the concentration giving half of the maximal effect. Low readings indicate a more potent agent, high ones a less potent agent. As a reminder, the CC50 is the concentration that lowers cell viability or growth by half.

Data on twelve molecules can be found in ChEMBL document CHEMBL1136122, “Are 5'-O-carbamate-2',3'-dideoxythiacytidine new anti-HIV and anti-HBV nucleoside drugs or prodrugs?” (Bioorg Med Chem Lett, 2003).

In one experiment the test system is HepG2. Put plainly: In vitro concentration required to inhibit HBV DNA secretion by HepG2.2.15 transfected by HBV. To be noted: Homo sapiens. The class given is functional, cell-based. In short, it runs like this: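 Used HepG2.2.15 cells stably transfected with HBV, following a standard procedure. EC50 is the concentration giving 50% inhibition of HBV DNA secretion, reported with standard deviation.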

Experiment [1] concerns MT4. As to the kind of experiment: In vitro concentration required to cause death of uninfected MT-4 cell. Type of experiment: functional. To be noted: Homo sapiens.
For experiment [2], the system named is MT4. Put plainly: In vitro concentration required to inhibit the cytopathicity of HIV-1 IIIB on MT-4 cell. Type of experiment: functional, cell-based. As to conditions: Homo sapiens; call rule not given here. In short, it runs like this:
(§1)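 EC50 is reported with standard deviation. In MT-4 cells it is 50% protection from HIV-1 cytopathicity. In PBMCs it is 50% inhibition of HIV-1 replication.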
For orientation: Protection from cytopathic effect is a common read-out in antiviral testing.

Experiment [3] is described as follows: In vitro concentration required to cause death of uninfected PBMCs cell (peripheral blood mononuclear cells). To be noted: Homo sapiens, PBMC. The class given is functional.
Experiment [4] in a line: In vitro concentration required to inhibit the HIV-1 LA1 replication on PBMCs cell (peripheral blood mononuclear cells). Type of experiment: functional, cell-based. To be noted: Homo sapiens, PBMC. In short, it runs like this: as §1
Experiment [5] in a line: Selectivity (CC50/EC50) for death of uninfected MT4 cell to that of inhibition of cytopathicity of HIV-1 IIIB on MT-4 cell. Type of experiment: functional.
Experiment [6] can be described thus: Selectivity (CC50/EC50) for death of uninfected PBMCs to that of inhibition of […] of HIV-1 LA1 on PBMCs (peripheral blood mononuclear cells). The class given is functional.
Experiment [7] relates to MT4. As to the kind of experiment: In vitro concentration required to inhibit the cytopathicity of HIV-1 IIIB on MT-4 cell; NA=no activity. Type of experiment: functional, cell-based, Homo sapiens. The gist of the method:
as §1

On to `NCCCNC(=O)OCC1OC(n2ccc(N)nc2=O)CS1` (centres undefined), for which the values for the concentration for a half-maximal effect (EC50) (in the experiment with HepG2; in the experiment on MT4 [2]; in experiment [4]) were 1 µM, 27 µM and 1 µM, respectively. Besides, the CC50 with MT4 [1] was above 282 µM; in experiment [3], above 10 µM. The SI in experiment [5] and in experiment [6] was above 10 throughout.

`NCCCCOC(=O)OCC1OC(n2ccc(N)nc2=O)CS1` (centres undefined): the EC50 in the experiment with HepG2 was 1 µM; with MT4 [2], 0.8 µM; in experiment [4], 0.1 µM. The results for the CC50 (in the experiment with MT4 [1]; in experiment [3]) were above 218 µM and above 10 µM, respectively. For the same molecule, the SI was above 260 in experiment [5] and above 100 in experiment [6].

For the molecule `Nc1ccn(C2CSC(COC(=O)NCP(=O)(O)O)O2)c(=O)n1` (centres undefined), the EC50 with HepG2 is 5 µM; with MT4 [7] it was “Not Active”; in experiment [4] it was above 10 µM. Also, the half-maximal cytotoxic concentration (CC50) is above 322 µM with MT4 [1] and above 10 µM in experiment [3].

For `CCCNC(=O)OCC1OC(n2ccc(N)nc2=O)CS1` (centres undefined), the EC50 amounted to 5 µM in the experiment on HepG2, 32 µM in the experiment on MT4 [2] and 10 µM in experiment [4]. The CC50 in the experiment on MT4 [1] was above 285 µM; in experiment [3] it was above 10 µM. Besides, the SI in experiment [5] is listed as above 9; in experiment [6] it was above 1.

For `CCCCNC(=O)OCC1OC(n2ccc(N)nc2=O)CS1` (centres undefined), the half-maximal effective concentration (EC50) is 1 µM with HepG2, 26 µM in the experiment with MT4 [2] and 5 µM in experiment [4]. Further, the CC50 was above 283 µM in the experiment with MT4 [1] and above 10 µM in experiment [3]. In addition, the SI in experiment [5] is listed as above 11; in experiment [6], above 2.

As to `Nc1ccn(C2CSC(COC(=O)NCCCCO)O2)c(=O)n1` (centres undefined), the half-maximal effective concentration (EC50) in the experiment on HepG2 was 5 µM; with MT4 [2], above 200 µM; in experiment [4], above 10 µM. Moreover, the values for the half-maximal cytotoxic concentration (CC50) (in the experiment on MT4 [1]; in experiment [3]) were above 217 µM and above 10 µM, respectively.

In the case of `NCCCCNC(=O)OCC1OC(n2ccc(N)nc2=O)CS1` (centres undefined), the EC50 was determined as 1 µM in the experiment with HepG2, 15 µM in the experiment with MT4 [2] and 10 µM in experiment [4]. The CC50 with MT4 [1] was above 218 µM; in experiment [3] it was above 10 µM. The values for the SI in experiment [5] and in experiment [6] were above 14 and above 1, respectively.

Take `Nc1ccn(C2CSC(COC(=O)NCCCCCCO)O2)c(=O)n1` (centres undefined): the EC50 in the experiment on HepG2 stood at 5 µM; in the experiment with MT4 [2], 75 µM; in experiment [4] it was 10 µM. In addition, the CC50 is above 208 µM in the experiment on MT4 [1] and above 10 µM in experiment [3]. For the same molecule, the values for the SI in experiment [5] and in experiment [6] were above 3 and above 1, respectively.

Take `CCOP(=O)(CNC(=O)OCC1OC(n2ccc(N)nc2=O)CS1)OCC` (centres undefined): the values for the EC50 (in the experiment with HepG2; with MT4 [2]; in experiment [4]) were above 5 µM, 126 µM and 10 µM, respectively. The CC50 in the experiment with MT4 [1] is above 233 µM; in experiment [3] it was above 10 µM. Besides, the SI in experiment [5] is given as above 2; in experiment [6], above 1.

On to `NCCCOC(=O)OCC1OC(n2ccc(N)nc2=O)CS1` (centres undefined), for which the EC50 was 0.5 µM in the experiment with HepG2, 0.3 µM in the experiment on MT4 [2] and 0.01 µM in experiment [4]. The values for the CC50 (in the experiment with MT4 [1]; in experiment [3]) were above 17 µM and above 10 µM, respectively. For the same molecule, the results for the SI in experiment [5] and in experiment [6] were above 57 and above 1000, respectively.

Take `Nc1ccn(C2CSC(COC(=O)NCCCO)O2)c(=O)n1` (centres undefined): the EC50 is 1 µM with HepG2, above 254 µM in the experiment with MT4 [2] and above 10 µM in experiment [4]. Further, the figures for the CC50 (with MT4 [1]; in experiment [3]) were above 281 µM and above 10 µM, respectively. The molecule also returned an SI in experiment [6] above 1.

Take `Nc1ccn([C@@H]2CS[C@H](CO)O2)c(=O)n1` [LAMIVUDINE]: the EC50 stood at 0.4 µM in the experiment on HepG2, 0.4 µM in the experiment with MT4 [2] and 0.01 µM in experiment [4]. Also, the CC50 in the experiment with MT4 [1] was above 44 µM; in experiment [3] it was above 10 µM. Moreover, the SI was above 107 in experiment [5] and above 1000 in experiment [6].
